Test results from ChEMBL document CHEMBL5236592, “Induction of Ferroptosis in Glioblastoma and Ovarian Cancers by a New Pyrrole Tubulin Assembly Inhibitor” (J Med Chem, 2022).
Activity calls are given as the source filed them.

What was measured:
Assay type in all cases: functional, organism-based
Details in all cases: time 40.0 day
SK-OV-3 [1] = assay: Induction of ferroptosis-mediated antitumor activity against human SK-OV-3 cells xenografted in BALB/C nu/nu mouse assessed as reduction in total glutathione level in tumor at 25 mg/kg, ip administered every 2 days for 40 days by biochemical analysis
In short: (§1)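 U-87 MG or SKOV-3 sc xenografts (1 × 10^8 cells/mL) in female BALB/c nu/nu mice, 4 per group. Given 25 mg/kg ip in 100 μL every 2 days, or saline. Tumors harvested on day 40 and assayed for LPO, MDA, lactic acid, total glutathione (GSH + GSSG), ATP and Fe2+.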

U-87MG ATCC [2] = assay: Induction of ferroptosis-mediated antitumor activity against human U-87 MG cells xenografted in BALB/C nu/nu mouse assessed as reduction in ATP level in tumor at 25 mg/kg, ip administered every 2 days for 40 days by biochemical analysis; in short: as §1
SK-OV-3 [3] = assay: Induction of ferroptosis-mediated antitumor activity against human SK-OV-3 cells xenografted in BALB/C nu/nu mouse assessed as increase in Fe2+ level in tumor at 25 mg/kg, ip administered every 2 days for 40 days; in short: as §1
Mus musculus [4] = assay: Upregulation of Ptgs2 mRNA expression in tumor of BALB/C nu/nu mouse xenografted with human U-87 MG cells at 25 mg/kg, ip administered every 2 days for 40 days by qPCR analysis
In short: (§2)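 Female BALB/c nu/nu mice, 10 weeks old, 4 per group. Inoculated s.c. with 1 × 10^8 cells/mL of log-phase U-87 MG or SKOV-3 cells. Dosed i.p. with 100 μL at 25 mg/kg every 2 days; controls got 100 μL saline. Tumors harvested on day 40. RNA extracted from about 20 mg of tissue. qPCR panel of 69 genes, 40 cycles (94 °C 20 s, 60 °C 34 s). Analysed by 2–ΔΔCt; fold ≥1.5 taken as increased.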

Mus musculus [5] = assay: Upregulation of Nfe2l2 mRNA expression in tumor of BALB/C nu/nu mouse xenografted with human U-87 MG cells at 25 mg/kg, ip administered every 2 days for 40 days by qPCR analysis; in short: as §2
Mus musculus [6] = assay: Upregulation of Fancd2 mRNA expression in tumor of BALB/C nu/nu mouse xenografted with human U-87 MG cells at 25 mg/kg, ip administered every 2 days for 40 days by qPCR analysis
In short: (§3)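 Female BALB/c nu/nu mice bearing sc U-87 MG or SKOV-3 xenografts were dosed ip at 25 mg/kg (100 μL) every 2 days, or given saline, and tumors were taken at day 40. RNA was extracted from about 20 mg of tissue. qPCR ran 40 cycles (95 °C 15 min; 94 °C 20 s; 60 °C 34 s) on a 69-gene panel. Fold change was by 2^–ΔΔCt, with ≥1.5 counted as increased.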

Mus musculus [7] = assay: Upregulation of Acsl4 mRNA expression in tumor of BALB/C nu/nu mouse xenografted with human U-87 MG cells at 25 mg/kg, ip administered every 2 days for 40 days by qPCR analysis; in short: as §3
Mus musculus [8] = assay: Upregulation of Gpx4 mRNA expression in tumor of BALB/C nu/nu mouse xenografted with human U-87 MG cells at 25 mg/kg, ip administered every 2 days for 40 days by qPCR analysis; in short: as §2
Mus musculus [9] = assay: Upregulation of FTL mRNA expression in tumor of BALB/C nu/nu mouse xenografted with human U-87 MG cells at 25 mg/kg, ip administered every 2 days for 40 days by qPCR analysis; in short: as §3
Mus musculus [10] = assay: Upregulation of Cbs mRNA expression in tumor of BALB/C nu/nu mouse xenografted with human SK-OV-3 cells at 25 mg/kg, ip administered every 2 days for 40 days by qPCR analysis; in short: as §3
Mus musculus [11] = assay: Upregulation of ALOX5 mRNA expression in tumor of BALB/C nu/nu mouse xenografted with human SK-OV-3 cells at 25 mg/kg, ip administered every 2 days for 40 days by qPCR analysis; in short: as §3
Mus musculus [12] = assay: Upregulation of Ptgs2 mRNA expression in tumor of BALB/C nu/nu mouse xenografted with human SK-OV-3 cells at 25 mg/kg, ip administered every 2 days for 40 days by qPCR analysis; in short: as §2
Mus musculus [13] = assay: Upregulation of Dpp4 mRNA expression in tumor of BALB/C nu/nu mouse xenografted with human SK-OV-3 cells at 25 mg/kg, ip administered every 2 days for 40 days by qPCR analysis; in short: as §3
Mus musculus [14] = assay: Upregulation of Gclm mRNA expression in tumor of BALB/C nu/nu mouse xenografted with human SK-OV-3 cells at 25 mg/kg, ip administered every 2 days for 40 days by qPCR analysis; in short: as §3
Mus musculus [15] = assay: Upregulation of Nf22l2 mRNA expression in tumor of BALB/C nu/nu mouse xenografted with human SK-OV-3 cells at 25 mg/kg, ip administered every 2 days for 40 days by qPCR analysis; in short: as §2
Mus musculus [16] = assay: Upregulation of Sat1 mRNA expression in tumor of BALB/C nu/nu mouse xenografted with human SK-OV-3 cells at 25 mg/kg, ip administered every 2 days for 40 days by qPCR analysis; in short: as §2
SK-OV-3 [17] = assay: Antitumor activity against human SK-OV-3 cells xenografted in BALB/C nu/nu mouse assessed as reduction in Ki67 expression in tumor at 25 mg/kg, ip administered every 2 days for 40 days by immunofluoresence staining based assay
In short: (§4)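 Female BALB/c nu/nu mice, 10 weeks old, 4 per group. Received subcutaneous U-87 MG or SKOV-3 cells (1 × 10^8 cells/mL, harvested in log phase). Dosed ip with 100 μL at 25 mg/kg every 2 days; controls got 100 μL saline on the same schedule. Sacrificed at 40 days; tumors weighed, volume = ab²/2. Tumor sections (6 μm, paraffin) stained by immunofluorescence for Ki67 or CD31 with Alexa Fluor 488 secondary.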

U-87MG ATCC [18] = assay: Antitumor activity against human U-87 MG cells xenografted in BALB/C nu/nu mouse assessed as reduction in CD31 expression in tumor at 25 mg/kg, ip administered every 2 days for 40 days by immunofluoresence staining based assay; in short: as §4
SK-OV-3 [19] = assay: Antitumor activity against human SK-OV-3 cells xenografted in BALB/C nu/nu mouse assessed as reduction in CD31 expression in tumor at 25 mg/kg, ip administered every 2 days for 40 days by immunofluoresence staining based assay; in short: as §4
SK-OV-3 [20] = assay: Induction of ferroptosis-mediated antitumor activity against human SK-OV-3 cells xenografted in BALB/C nu/nu mouse assessed as reduction in FTH1 protein expression in tumor at 25 mg/kg, ip administered every 2 days for 40 days by immunofluoresence staining based assay
In short: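 Xenografts of U-87 MG or SKOV-3 (1 × 10^8 cells/mL, sc) in female BALB/c nu/nu mice, 4 per group. Treated ip at 25 mg/kg in 100 μL every 2 days versus saline, tumors collected at day 40. Paraffin sections (6 μm) were blocked at 37 °C for 30 min, then incubated with rabbit anti-GPX4 or anti-FTH1 and then Alexa Fluor 488 anti-rabbit, each for 45 min at 37 °C.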

Measured: Activity

COc1cc(C(=O)c2cn(-c3ncccn3)cc2-c2ccco2)cc(OC)c1OC
active: all assays above
